Compound activity (PubChem BioAssay)
In the library only some 2.3% were active in any assay of this set; here they are far more common.
TRPC4 PAM – TRPC4 (mouse) allosteric potentiation; 310,000 compounds, 0.42% hits; B-score at 10 µM; HEK293 TRPC4beta/mu-opioid, DAMGO EC20, Fluo-4 Ca2+ flux; hits give high values;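 active = B-score of calcium response area above 5 SD of library B-scores, with initial fluorescence ratio within 5 SD of library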;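 also: B-score of integrated fluorescence ratio over time as area under calcium response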
TRPC6 inh – inhibitors of mouse TRPC6 channel; Q61143; HEK293-TRPC6, membrane potential dye, ACh-evoked depolarization; hits give low values; B-score at 10 µM; 310,000 compounds, 1.1% hits; AID 2553;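 active = B-score under library mean minus 3 SD, initial fluorescence not abnormally high, positive integrated signal ratio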;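 also: B-score derived from integrated fluorescence ratio over the kinetic read; more negative B-score means stronger inhibition of depolarization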
Target sequence (Q61143 whole entry, looked up): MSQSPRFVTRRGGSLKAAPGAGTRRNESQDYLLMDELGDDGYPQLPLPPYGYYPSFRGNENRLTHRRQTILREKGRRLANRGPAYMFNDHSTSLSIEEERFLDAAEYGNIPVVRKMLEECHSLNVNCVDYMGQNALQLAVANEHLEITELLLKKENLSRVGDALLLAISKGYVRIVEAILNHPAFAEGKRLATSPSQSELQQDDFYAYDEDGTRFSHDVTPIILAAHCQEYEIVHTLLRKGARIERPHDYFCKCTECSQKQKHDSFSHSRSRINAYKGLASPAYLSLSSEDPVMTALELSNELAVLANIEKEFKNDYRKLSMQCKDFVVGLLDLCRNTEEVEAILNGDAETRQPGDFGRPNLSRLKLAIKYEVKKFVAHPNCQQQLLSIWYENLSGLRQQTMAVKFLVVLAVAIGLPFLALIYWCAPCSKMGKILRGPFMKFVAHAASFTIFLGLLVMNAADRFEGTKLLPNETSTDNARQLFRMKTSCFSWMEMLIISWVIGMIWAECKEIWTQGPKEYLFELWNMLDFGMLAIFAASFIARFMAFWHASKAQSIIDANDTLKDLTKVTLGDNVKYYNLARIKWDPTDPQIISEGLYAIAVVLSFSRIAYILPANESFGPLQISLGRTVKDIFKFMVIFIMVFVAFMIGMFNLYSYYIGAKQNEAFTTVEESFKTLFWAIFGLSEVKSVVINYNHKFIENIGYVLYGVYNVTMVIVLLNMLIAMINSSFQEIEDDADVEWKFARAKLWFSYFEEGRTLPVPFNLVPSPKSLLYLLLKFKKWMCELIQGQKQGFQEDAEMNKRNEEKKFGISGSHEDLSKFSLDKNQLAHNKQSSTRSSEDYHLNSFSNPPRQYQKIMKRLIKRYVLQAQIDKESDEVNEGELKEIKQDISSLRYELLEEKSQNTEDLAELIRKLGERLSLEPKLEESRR
TRPC6 activator – activators of mouse TRPC6 channel; Q61143; HEK293-TRPC6 membrane potential dye fluorescence; hits give high values; B-score at 10 µM; 310,000 compounds, 0.13% hits;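 active = B-score of the integrated fluorescence ratio above library mean plus 3 SD, and starting fluorescence ratio within library mean plus 5 SD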;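 also: higher score means more depolarization so channel activation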
TRPC4 act – activators of mouse TRPC4 channel | 310,000 compounds, 0.49% hits | AID 2237 | B-score at 10 µM | HEK293 TRPC4beta/mu-opioid, Fluo4 calcium fluorescence; hits give high values | Q9QUQ5;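 active = B-score above 5 SD of library B-scores, and initial fluorescence ratio not above library mean plus 5 SD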;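 also: positive B-score marks a calcium rise read as TRPC4 activation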
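Material: HEK293 stable line with TRPC4beta plus mu-opioid receptor; technique: Fluo4 calcium-sensitive dye fluorescence, kinetic, 1 Hz baseline; timing: Fluo4 dye loading 45 min at room temperature, 110 s recording; controls: assay buffer as low control, maximal DAMGO as high control; read-out: integrated baseline-normalised fluorescence ratio, converted to per-well B score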
TRPC4 inh – TRPC4 (mouse) channel inhibition | HEK293 TRPC4beta/mu-opioid, DAMGO-evoked Fluo4 calcium flux; hits give low values | B-score at 10 µM | Q9QUQ5 | AID 2247 | 300,000 compounds, 0.39% hits;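 active = B-score over 3 SD under the library average, no early fluorescence shift, positive overall ratio signal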
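Signal: kinetic Fluo4 fluorescence imaging of calcium influx. Material: stable TRPC4beta/mu-opioid receptor HEK293 cells. Probe or stimulus: DAMGO in two steps, submaximal then maximal.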
* = called active by the depositor; i = inactive.

SMILES | TRPC4 PAM | TRPC6 inh | TRPC6 activator | TRPC4 act | TRPC4 inh
Cc1cc(NCc2ccccc2)c2ccccc2n1 | i | i | i | i | i
Cc1ccc2c(CN(C)Cc3cccc(Cl)c3)cc(=O)oc2c1C | 11* | i | i | i | i
Cc1nn(C(=O)c2cccnc2)c(C)c1Sc1ccccc1 | i | i | i | i | -6*
CCOC(=O)C1(CC2CC2)CCN(Cc2ccc(O)c(Cl)c2)CC1 | i | i | i | 75* | -7*
CN(CCNS(=O)(=O)c1ccc2c(c1)oc(=O)n2C)Cc1ccccc1 | 19* | i | i | i | i
Cc1ccn2cc(CCNC(=O)CC(C)(C)C)nc2c1 | i | i | i | i | i
O=C(O)c1ccc(NC2=Nc3cccc4cccc2c34)cc1 | i | i | i | i | i
NS(=O)(=O)c1ccc(Oc2ccc(S(N)(=O)=O)cc2)cc1 | 96* | i | i | i | i
COc1ccccc1-n1c(-c2ccccc2)c[nH]c1=S | i | i | i | i | i
Nc1ccc2c(c1)N=[N+]([O-])c1cc(N)ccc1C2 | i | i | i | i | i
O=S(=O)(c1ccccc1F)N1CCN(Cc2nc3ccccc3[nH]2)CC1 | i | i | i | i | i
Cc1[nH]c2ccccc2c1/C=N/NC(=O)c1cccc([N+](=O)[O-])c1 | i | i | i | i | i
O=C(CN1CCCCC1)Nc1cc(Cl)ccc1Oc1ccccc1 | i | i | i | i | i
Cc1cc(C)n(CCNC(=O)c2ccc3c(c2)OCO3)n1 | i | i | i | i | i
CCN(Cc1ccccc1)S(=O)(=O)c1ccc(C(=O)N(CCCN(C)C)c2nc3cc4c(cc3s2)OCO4)cc1 | i | i | i | 45* | -6*
CCOc1ccccc1NC1=NC2CS(=O)(=O)CC2S1 (centres undefined) | i | i | i | i | i
COC(=O)C[C@H]1c2cc(F)ccc2S(=O)(=O)N1c1ccc(N(C)C)cc1 | i | i | i | i | i
OCC1(CCc2ccccc2)CCN(C/C=C/c2ccccc2)CC1 | i | i | i | i | i
O=[N+]([O-])c1cc(C(F)(F)F)ccc1N1CCCNCC1 | 42* | i | i | 83* | i
COc1cc(/C=N/NC(=O)C2c3ccccc3Oc3ccccc32)ccc1O | i | i | i | i | i
COCCNC(=O)C(c1ccccc1)N(Cc1cccs1)C(=O)Cn1nnc2ccccc21 (centres undefined) | i | i | i | i | i
Oc1cccc(CCC2CCCCN2Cc2cn[nH]c2-c2ccc3c(c2)OCO3)c1 (centres undefined) | i | i | i | 43* | i
CC(C)(C)C(=O)N1CCC(O)(CS(=O)(=O)Cc2ccccc2)CC1 | i | i | i | i | i
CC(C)(C)NC(=O)C(=O)NN=C1CCCCCCCCCCC1 | i | i | i | i | i
O=C(O)c1cc(Cl)c(Cl)cc1C(=O)Nc1cccc2cccnc12 | i | i | i | i | i
SMILES | TRPC4 PAM | TRPC6 inh | TRPC6 activator | TRPC4 act | TRPC4 inh
Cc1ccc(/C=C(\C#N)C(=O)NCC2CCCO2)o1 (centres undefined) | i | i | i | 55* | i
COc1ccc(CN2CCN(Cc3ccc(C(F)(F)F)cc3)CC2)c(OC)c1 | i | i | i | i | -6*
CC(NC(=O)C1CC1)C(c1cccs1)N1CCN(c2ccccc2)CC1 (centres undefined) | i | i | i | 44* | i
O=C(c1ccc(Cl)cc1)C1CCCN(Cc2cccn2-c2cccnc2)C1 (centres undefined) | i | i | i | i | i
CCCCN(CC)CCCNC(=S)Nc1ccc2nc3n(c(=O)c2c1)CCCCC3 | 10* | i | i | i | i
CN1CCc2c(sc(NC(=O)c3ccc(S(=O)(=O)N4CCc5ccccc54)cc3)c2C(N)=O)C1 | i | i | i | i | i
COc1ccc2c(c1)C=C(CN1CCC(CO)(CCc3ccccc3)CC1)CO2 | i | i | i | i | -6*
CC(=O)Nc1ccc(CN2CCCN(C)CC2)cc1 | i | i | i | i | i
CCOC(=O)C1CCN(C2CCN(C(=O)c3oc4c(C)c(C)ccc4c3C)CC2)CC1 | i | i | i | i | -6*
N#CCC(=O)N/N=C/c1cc([N+](=O)[O-])ccc1N1CCOCC1 | i | i | i | i | i
CCN1CCCC1CNC(=O)c1ccccc1Cl (centres undefined) | i | i | i | i | i
CN1CCN(c2ccc(NC(=O)c3ccc(-c4ccc(Cl)cc4)o3)cc2)CC1 | i | i | i | i | i
CCOC(=O)C(=NC1CCS(=O)(=O)C1)NNc1cc(Cl)ccc1Cl (centres undefined) | i | i | i | i | i
Cc1ccc2nc(N(CCCN(C)C)C(=O)c3ccc(S(=O)(=O)N4CCCCCC4)cc3)sc2c1 | 14* | i | i | 43* | i
CCN(CC(=O)Nc1c(F)cccc1F)C(=O)Cc1csc(-c2ccc(OC)c(OC)c2)n1 | i | i | i | i | i
OCCNc1nc(Nc2ccccc2)nc(Nc2ccccc2)n1 | i | i | i | i | i
OC(CNC1Cc2ccccc2C1)COc1ccc(Cl)cc1 (centres undefined) | i | i | i | i | i
CCOc1ccccc1CN1CCC(n2nccc2NC(=O)CCc2ccccc2)CC1 | i | i | i | i | -7*
COc1cc2cc(C(N)=O)c(N)nc2cc1OC | 13* | i | i | i | i
C/C(Cc1ccccc1)=N\NC(=O)CNC(=O)COc1cccc(C)c1 | i | i | i | 80* | i
NS(=O)(=O)c1ccc(CCNC(=O)c2ccccc2Cc2ccccc2)cc1 | i | i | i | i | i
C=CCNC(=S)N1CCN(C2CCCCC2)CC1 | 32* | i | i | i | i
CCN1CCN(C(=O)N(CC(=O)Nc2ccc(C(N)=O)cc2)S(=O)(=O)c2ccc(C)cc2)CC1 | i | i | i | i | -6*
CC1CN(C)C(C)c2c1oc1ccc([N+](=O)[O-])cc21 (centres undefined) | i | i | i | 115* | i
CCOC(=O)N1CCC(NC(=O)c2cccc3c2C(=O)N(c2ccc(OC)cc2)C3)CC1 | i | -7.8* | i | i | i
CCCCNC(=O)CCn1c(=O)c2ccccc2n(Cc2ccc(Cl)cc2)c1=O | i | i | i | i | i
O=C(COC(=O)c1ccc(S(=O)(=O)NCc2ccco2)cc1)Nc1ccc(Cl)cn1 | i | i | i | i | i
COc1ccc(CN2C(=O)C(Cc3ccccc3)Nc3ncnc(N4CCc5ccccc5C4)c32)cc1 (centres undefined) | i | i | i | i | i
